Screening results: PubChem BioAssay, The Scripps Research Institute Molecular Screening Center
ABHD4 inh = inhibitors of mouse ABHD4. inhibition, % at 8.92 µM. hit rate 0.54% among 370,000. purified mABHD4, FP-Rh probe fluorescence polarization. AID 720543;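 active = inhibition exceeding the mean over every tested compound plus 3 SD, cut at about 30% in these data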
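Test system: mABHD4 protein; Read-out basis: % inhibition; Incubation: 45 min + 60 min at 25 °C; Repeats: single replicate; Technique: fluorescence polarization with parallel and perpendicular emission, 525/598 nm; Compound: 8.92 µM, single dose; Benchmarks: full inhibition S159A mutant plus DMSO, zero as sample-well median.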
TCR CD3 inh = inhibitors of human TCR-CD3 interaction; TAMRA-labeled TCR probe fluorescence, biochemical; inhibition, % at 9.4 µM; hit rate 0.37% among 360,000; AID 651800; in the data active = inhibition above about 19%;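 also: recombinant mutant TCR 2C K166C tagged with TAMRA read by polarization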
TDP2 inh = TDP2 (human) inhibition, absorbance primary screen. AID 720702. O95551. hit rate 0.34% among 370,000. recombinant TDP2, T5PNP hydrolysis, p-nitrophenol absorbance 415 nm. inhibition, % at 12.8 µM;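 active = inhibition above the mean of all tested compounds plus 3 SD, set per campaign, cut at about 25% in these data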
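Test system: human TDP2 enzyme; Input: 120 nM TDP2 per well; Buffer or medium: Mg2+-containing Tris-HCl buffer, pH 7.5; Reagent: 5 mM T5PNP; Dosing: 12.8 µM single point, 1% DMSO; Incubation: reaction 2 h, 37 °C; Detection: p-Nitrophenol epi absorbance; Read-out: % inhibition relative to enzyme-containing and enzyme-free wells; Replicates: single well per compound.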
LEDGF integ inh = blocks HIV-1 LEDGF/p75-dependent DNA integration; AID 743269; TR-FRET IN-LEDGF/p75 DNA integration, Eu/Cy5; inhibition, % at 3.7 µM; hit rate 0.64% among 370,000;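 active = inhibition above the screen-wide mean plus 3 SD, cut at about 13% in these data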;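 also: signal is the Cy5 over europium emission ratio at 671 and 618 nm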
SIAE inh = blocks human sialic acid acetylesterase | AID 1053197 | hit rate 0.69% among 370,000 | SIAE FP-Rh probe binding, fluorescence polarization | inhibition, % at 9.66 µM;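 active = inhibition above a cutoff: mean of compounds within the control limits plus 3 SD of those, cut at about 17% in these data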
HTRA1 inhibitor = HTRA1 (human) protease inhibition | AID 504803 | recombinant HTRA1, FP-rhodamine activity-based probe, fluorescence polarization | Q92743 | inhibition, % at 5.96 µM | hit rate 0.5% among 340,000; in the data active = inhibition above about 36%
Target sequence (Q92743 whole entry, looked up): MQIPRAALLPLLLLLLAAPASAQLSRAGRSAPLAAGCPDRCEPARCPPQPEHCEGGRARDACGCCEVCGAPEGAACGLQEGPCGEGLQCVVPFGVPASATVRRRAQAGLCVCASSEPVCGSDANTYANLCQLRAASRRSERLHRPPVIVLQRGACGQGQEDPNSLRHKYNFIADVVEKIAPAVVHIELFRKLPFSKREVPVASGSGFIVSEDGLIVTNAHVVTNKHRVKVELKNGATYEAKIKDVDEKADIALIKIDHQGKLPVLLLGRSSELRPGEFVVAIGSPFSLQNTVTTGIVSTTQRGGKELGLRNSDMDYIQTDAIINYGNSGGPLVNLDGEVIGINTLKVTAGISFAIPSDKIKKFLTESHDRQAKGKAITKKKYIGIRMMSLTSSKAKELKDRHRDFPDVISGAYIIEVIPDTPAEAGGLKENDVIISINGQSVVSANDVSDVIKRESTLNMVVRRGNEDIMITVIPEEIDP
TDP2 confirm = human TDP2 inhibition, confirmation; inhibition, % at 12.8 µM; hit rate 22% among 1,100; recombinant human TDP2, absorbance read-out; shares compounds with TDP2 inh; in the data active = inhibition above about 25%
Numbers stand for hits; 0 = inactive; - = no result given. Compounds with a hit are over-represented: about 2.2% of the library has one in this group of screens.

SMILES	ABHD4 inh	TCR CD3 inh	TDP2 inh	LEDGF integ inh	SIAE inh	HTRA1 inhibitor	TDP2 confirm
CSc1nc2ccsc2c(=O)n1-c1ccccn1	0	0	60.0	0	0	0	0
CN(C(=S)Nc1ccccc1)c1ccccc1	0	0	0	0	0	0	-
O=C(NCc1ccccc1)[C@H]1CCCN1	0	0	0	0	0	-	-
CC1CCCC(C)N1CC(O)COCc1ccccc1F (configuration not stated)	0	0	0	0	0	0	-
CC(C)CN1CC(C)C(=O)N(c2ccccc2)C1=O (configuration not stated)	0	0	0	0	0	0	-
O=C(NCC(c1ccccc1)c1ccccc1)[C@H](Cc1ccccc1)NC1(C(=O)NC2CCCCC2)CCCCCC1	0	-	0	0	0	-	-
Cc1ccccc1CN1CCN(C(=O)c2ccco2)CC1	0	0	27.6	0	0	0	0
O=C(NCc1ccc(F)cc1F)[C@@H]1CCCN1C(=O)[C@@H]1CCCN1	0	0	0	0	0	-	-
C/C=C(/C)C(=O)Nc1cccc(C2=NOC3(C2)C[C@@H](C(N)=O)N(C(=O)[C@H]2CCC(=O)N2)C3)c1 (some centres not stated)	0	0	0	0	0	0	-
COC(=O)[C@]12C[C@H](CC(=O)NCCCCc3ccccc3)C(=O)N(Cc3cccc4ccccc34)C1=C[C@H](C(C)(C)C)O[C@@H]2C	0	-	0	0	0	-	-
CCOC(=O)c1sc(NC(=O)CNCc2ccccn2)c(C(=O)OCC)c1C	0	0	26	0	0	0	0
CC1CCN(CCOc2cc(Cl)ccc2Cl)CC1	0	0	25	0	0	0	0
COc1cccc(NC2=C(NCCO)C(=O)c3ccccc3C2=O)c1	0	0	55	0	0	0	0
COc1cc(/C=C/C(=O)OCC(=O)Nc2cc(C)on2)ccc1OCC#N	0	0	26.2	0	0	0	0
Cc1cc(-c2n[nH]c(=S)n2/N=C/C=C/c2ccco2)n[nH]1	0	0	0	0	0	0	-
Cc1c(C(c2cc(O)ccc2Cl)c2c(C)n(C)n(-c3ccccc3)c2=O)c(=O)n(-c2ccccc2)n1C	0	0	28.8	0	0	0	0
COC(=O)[C@]12C[C@H](CC(=O)N3CCSCC3)C(=O)N(Cc3ccccc3)C1=C[C@H](COCc1ccccc1)O[C@@H]2C	0	-	0	0	0	-	-
COc1ccc(N(C(=O)Cn2nnc(-c3ccccc3F)n2)C(C(=O)NCC2CCCO2)c2ccc(Cl)cc2)cc1 (configuration not stated)	0	0	26	0	0	0	0
CCOC(=O)N1CCN(C(=O)C[C@H]2C[C@@]3(C(=O)OC)C(=C[C@H](C(C)(C)C)O[C@@H]3C)N(Cc3ccc4c(c3)OCO4)C2=O)CC1	0	0	0	0	0	-	-
CN(C)CCCOc1ccc(-c2ccc3nncn3c2)cn1	0	0	0	0	0	-	-
CSCCCNC(=O)c1cn(C(C)c2ccccc2)nn1 (configuration not stated)	0	-	0	0	0	-	-
CCc1ccccc1NC(=O)[C@@H]1CCCN1S(=O)(=O)c1cccc2cccnc12	0	-	0	0	0	-	-
O=C(NCCCN1CCOCC1)c1ccc2c(c1)N(Cc1ccc(Cl)cc1)C(=O)c1ccccc1S2=O (configuration not stated)	0	0	53	0	0	0	0
O=C(NC1CC2CCCC(C1)N2C(=O)Nc1cccc(F)c1)C1CC1 (configuration not stated)	0	0	28	0	0	0	0
O=C(NC1CCCC1)C1CCN(C(=O)c2cc(Cl)ccc2Cl)CC1	0	0	26.1	0	0	0	0
SMILES	ABHD4 inh	TCR CD3 inh	TDP2 inh	LEDGF integ inh	SIAE inh	HTRA1 inhibitor	TDP2 confirm
CC1=C(C)CC(C(=O)NCc2ccccc2F)C(C(=O)O)C1 (configuration not stated)	0	0	25	0	0	0	0
COC(=O)[C@]12C[C@H](CC(=O)NCc3ccccc3)C(=O)N(CCc3ccc(OC)c(OC)c3)C1=C[C@H](C(C)C)O[C@@H]2C1CC1	0	-	0	0	0	-	-
Nc1ccc(OC(=O)Nc2ccc(O)cc2)cc1	0	0	30	0	0	0	0
Cc1ccccc1CN1CCN(C(=O)c2ccc(F)cc2)CC1	0	0	29.1	0	0	0	0
Cc1[nH]n(-c2ccccc2)c(=O)c1/C=N/N(c1ccccc1)c1ccccc1	0	0	40	0	0	0	0
COc1ccccc1C(=O)COC(=O)C(CCSC)NC(=O)COc1ccccc1 (configuration not stated)	0	0	25.5	0	0	0	0
CCOC(=O)c1c(C)[nH]c(C(=O)OCC(=O)Nc2ccc(OCC)cc2)c1C	0	0	0	0	0	0	-
